The EternaBench riboswitch data

Test system: MS2 coat protein
Assay: apparent Kd, MS2 coat protein; higher = weaker binding; RNA-MaP array; tryptophan 2.4 mM where present
How it was run: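 Stalled E. coli RNA polymerase transcribed the designs on Illumina sequencing-chip clusters. SNAP-549-labelled MS2 coat protein was titrated from 0.7 or 1.5 nM, doubling to 3 µM, without and then with constant ligand, in 100 mM Tris-HCl pH 7.5, 80 mM KCl, 4 mM MgCl2, BSA, DTT, yeast tRNA and Tween-20. Per-cluster binding curves were fitted to green signal normalised to red-channel RNA signal and control-cluster median Fmax. The apparent Kd is the median of the filtered fits.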

[1] = designed as: OFF switch for tryptophan, no ligand
[2] = ligand present: tryptophan, designed as: OFF switch for tryptophan
[3] = designed as: ON switch for tryptophan, no ligand
[4] = ligand present: tryptophan, designed as: ON switch for tryptophan

Sequence	apparent Kd [1]	apparent Kd [2]	apparent Kd [3]	apparent Kd [4]
AAAACAUGAGGAUCACCACAUGACAUGAGGCGAGGACCGGUACGGCCGCCACUCGACAUACAUGAGGAUCACCCAUGUUUGUUGU	0.217 µM	0.269 µM	–	–
AGCACUGUGACGGCCGCCACUACAUAAAUAGGGUGGUCAGGUUCAUUACAUGAGGAUCACCCAUGUAGGACCGGGUCUCAGUGCA	0.00999 µM	0.00955 µM	–	–
AGACCCUUCACGGCCGCCACUCAUUUUAAGUAGAGAGAGUACAUGAGGAUCACCCAUGUGAGAGAGAGGACCGGGUGAGAUAUUA	–	–	0.0175 µM	0.0196 µM
GCUAGGUCUACGGCCGCCACUAGACGUGGGUAAGACAUGAGGAUCACCCAUGUACUACGGGCGCUUAGGACCGGGUAGACCUAGC	–	–	0.204 µM	0.0175 µM
AAUGGCCGUACCGGAAGGGUGAUCCUCAAACGAGGACCGGUACGGCCGCCACUCGAUAACAUGAGGAUCACCCAUGUAAUAAUAA	0.331 µM	0.389 µM	–	–
AACUACUCGAGGUGAUCCUACGAGUGGCAACGAGGACCGGUACGGCCGCCACUCGAAUAAACAUGAGGAUCACCCAUGUACAAAU	–	–	0.081 µM	0.0837 µM
CUAUAAGUACCGGUCCUCAGAUCCUCAUGACGAGGACCGGUACGGCCGCCACUCGAAACAUGAGGAUCACCCAUGUAAUAAUAUC	0.0207 µM	0.0186 µM	–	–
AGAUUCGACACGGCCGCCACUCUACACGGAUUUCCGAGUGUCGAACAUGAGGAUCACCCAUGUGGGAGGACCGGGUGUUGAGUCU	0.437 µM	1.03 µM	–	–
UAAACUACACAUGAGGAUCACCCAUGUGGCCGAGGACCGGUACGGCCGCCACUCGUGUGUUAAUAAAAGAACCGCAAAGUUCUGU	–	–	0.268 µM	0.0833 µM
GGUAUGUAUUCGGAAACGAAUGCAUACCAACGAGGACCGGUACGGCCGCCACUCGGCGGCGAUCAACAUGAGGAUCACCCAUGUA	0.0404 µM	0.031 µM	–	–
GUUAUAACAAAAGUUGUAACAGUGGGUGAACGAGGACCGGUACGGCCGCCACUCGGACAUGAGGAUCACCCAUGUCCAUGUGAAA	0.0162 µM	0.0403 µM	–	–
UAACAUGAGGAUCACCCAUGUAUACUUAGUCGAGGACCGGUACGGCCGCCACUCGUACUUCAAGAUUUGGCGGAAAAUGUAUGUA	0.0125 µM	0.0151 µM	–	–
CUACAUUUGUAGAAACCGGUCAACAAUAAUCGAGGACCGGUACGGCCGCCACUCGUAUAAUUUAUUACAUGAGGAUCACCCAUGU	–	–	0.0137 µM	0.0138 µM
GGUAUGUAUUCGGAAACGAAUGCAUACCAACGAGGACCGGUACGGCCGCCACUCGGGCGGCGAUCACAUGAGGAUCACCCAUGUA	0.0457 µM	0.0467 µM	–	–
GAUCAAAGAUCACAUGAGGAUCACCCAUGUCGAGGACCGGUACGGCCGCCACUCGCGGCGGUGAAAAUAGAUACAAAGUAUCUAU	0.0776 µM	0.347 µM	–	–
AGCGUGCAUCGGAAAACGAUGUACGCAAAUCGAGGACCGGUACGGCCGCCACUCGUCCUCAACAUGAGGAUCACCCAUGUAAUAA	0.0191 µM	0.0347 µM	–	–
GGUUGAUGACAUGAGGAUCACCCAUGUAGGCGAGGACCGGUACGGCCGCCACUCGACAUGAGGAUCACCCAUGUCGGCGUCCGUG	0.0152 µM	0.0262 µM	–	–
GCGCGGCGAGUGCGGCGUGUUCCGCUCCGUCGAGGACCGGUACGGCCGCCACUCGACAUGAGGAUCACCCAUGUCGCCGCGCGUC	0.0121 µM	0.0123 µM	–	–
GGGUGGUAGGCGGCCGCCACUGAUUUUUAUUUAUAGAUGACAUGAGGAUCACCCAUGUUGAUAUGCAGGACCGGGCCUGUUGUUG	–	–	0.0151 µM	0.0132 µM
ACAUGUUGGUGGUAUCUACGAAGGCGGAAACGAGGACCGGUACGGCCGCCACUCGGCGACAUGAGGAUCACCCAUGUGGUUAAGA	0.072 µM	0.0464 µM	–	–
CACAGUGCGAAAUUGAAUUCGCACGAUCCUCGAGGACCGGUACGGCCGCCACUCGCGCGGGUCGUACAUGAGGAUCACCCAUGUC	–	–	0.257 µM	0.368 µM
AGAUGAGUCACGGCCGCCACUCUUCACAGGUUCACCCUUGGUUAACAUGAGGAUCACCCAUGUGGGAGGACCGGGUGAUGAGCAU	0.0137 µM	0.0334 µM	–	–
CUGUGUCCUUCGGCCGCCACUACAUGAGGAUCACCCAUGUCGUUACGGCUCCCAAUGACGCUUUGUAGGACCGGGAAGGAGUAUG	0.0103 µM	0.0158 µM	–	–
GAUUAAACAUGAGGAUCACCCAUGUAUAUACGAGGACCGGUACGGCCGCCACUCGAAAACGAGUAUCCUCGAAUAAACAUGAUAA	–	–	0.0372 µM	0.067 µM
GCUACAUGAGGAUCACCCAUGUAUGCGAGUCGAGGACCGGUACGGCCGCCACUCGCUUAACAUGAGGAUCACCCAUGUUACUCGC	–	–	0.0646 µM	0.0311 µM
GUUAUAUCAAAAGAUGUAACAGUGGGUGAACGAGGACCGGUACGGCCGCCACUCGGACAUGAGGAUCACCCAUGUCCAUGUGAAA	0.0179 µM	0.0371 µM	–	–
